# PostGolgi yeast: growth inhibition of a yeast mutant, post-Golgi transport screen; post-Golgi transport phenotypic cell assay; inhibition, % at 10 µM; AID 739; 98,000 tested, 0.9% active;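 further: yeast cells grown in 1536-well plates; yeast grown about 18 h at 30C before absorbance read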
# D1 allo mod: D1 dopamine receptor (human) allosteric modulation; B-score at 10 µM; 58,000 tested, 5.9% active; HEK293 D1, CRE-luciferase, dopamine EC30 potentiation; actives deviate in either direction; AID 641;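 active means luminescence count or its row- and column-corrected plate score outside the 99.7% band of the plate's sample wells, on either side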
# E coli WT exp: growth inhibitors of E. coli BW25113 wild type; 98,000 tested, 0.15% active; growth inhibition, % at 100 µM; OD600 absorbance;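 active means growth inhibition above about 50% at one test dose, limit read from the data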;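 further: growth measured after 20 h incubation at 37 °C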
# PostGolgi ctrl: inhibits growth of the yeast control strain; efflux-deficient yeast background strain, growth absorbance A615, 16 h; inhibition, % at 10 µM; 98,000 tested, 5% active; AID 738
# Ecoli tolC: growth inhibitors of E. coli BW25113 tolC mutant | 65,000 tested, 2.2% active | AID 573 | growth inhibition, % at 10 µM (by protocol) | OD615;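 active means growth inhibition at or above a cutoff equal to the mean over every tested compound plus 3 SD, cut at about 60% in these data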;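 further: growth measured after 20 h incubation at 37 °C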
#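 System: E. coli ΔtolC::kan strain BW25113; Buffer or medium: LB broth supplemented with 50 µg/mL kanamycin; Compound: 10 µM final, single dose; Incubation: bacterial growth with compound for 20 h at 37 °C; Signal: A615 absorbance measurement; Evaluation: growth inhibition in percent.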
# hDAT+cocaine: human DAT dopamine uptake with cocaine, either direction; Q01959; LLC-PK1 hDAT cells, [14C]-dopamine uptake with cocaine IC80; actives deviate in either direction; B-score at 10 µM; 110,000 tested, 1.3% active; AID 449768;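 active means Z score or B-score, a plate-position-corrected score, falls beyond the plate's 99.7% confidence bounds, in either direction; inactive means both scores lie inside the 99.7% bounds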;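 further: scored against the spread of the other compound wells on the same plate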
# Active calls of the source: *; x = no result given. Only some compounds are listed: those with a hit (about 9.3% of all), similar ones and a draw of the others. Unless noted, no stated cut-off is given here; in the data, active means inhibition above about 30%; inactive means the rest.
SMILES,PostGolgi yeast,D1 allo mod,E coli WT exp,PostGolgi ctrl,Ecoli tolC,hDAT+cocaine
CN(C)CCCNC(=O)C1CCNCC1,8,-3*,-9,9,-9,0.51
Cc1cc(NC(=O)c2c(F)cccc2F)n(-c2nc3ccccc3[nH]2)n1,-1,x,-7,30*,x,0.66
COc1ccc(N2CCN(C(c3ccccc3)c3nnnn3Cc3ccc(F)cc3)CC2)cc1 (stereo not drawn),-2,-0.52,-13,34*,18,0.29
Cc1cc(Nc2cc(Cl)nc(Sc3ccc(NC(=O)C4CC4)cc3)n2)n[nH]1,x,x,x,x,x,-2.6*
CC(C)C(OC(=O)c1cc2occc2n1C)C(=O)NCc1ccc2c(c1)OCO2 (stereo not drawn),1,0.74,-13,48*,1,-0.058
Cc1ccc2nc(/C(C#N)=C\c3ccc(N4CCOCC4)o3)[nH]c2c1,x,x,x,x,x,-0.72
Cc1nn(C(=O)c2cccnc2)c(C)c1Sc1ccc(Br)cc1,19,x,15,33*,x,-0.81
C=C1CSc2nc3ccccc3c(=O)n21,-4,x,7,24,x,0.011
Nc1nc(N2CCCCC2)nc(N2CCCCC2)n1,-5,x,-8,8,x,0.93
CCN(Cc1cc2cc(OC)ccc2[nH]c1=O)C(=O)c1ccncc1,-4,0.24,-4,0,-10,-0.5
CC1CCC(C(=O)NC(C(=O)N2CCC(N3CCCCC3)CC2)C(C)C)CC1 (stereo not drawn),-4,0.91,1,0,-7,-2.7*
O=C(c1ccco1)N1CCN(C(c2ccccc2)c2nnnn2C2CCCC2)CC1 (stereo not drawn),x,x,x,x,x,0.87
CCCC(C)C(=O)Nc1nc(C)c(-c2csc(Nc3ccc(Cl)cc3)n2)s1 (stereo not drawn),0,x,-2,34*,x,1.1
Cc1onc(-c2ccccc2)c1C(=O)Nc1nc(-c2ccccc2)cs1,-5,x,0,34*,x,-0.42
CCOC(=O)c1c(N)sc(C(=O)Nc2ccc3c(c2)OCO3)c1C,-2,-4.4*,-15,-1,12,0.87
CCOC(=O)c1sc(NC(=O)c2ccc(Br)o2)cc1C,28,-3.9*,-4,4,28,-0.15
O=C(NCc1ccccn1)c1cn(Cc2ccccc2)nn1,0,0.41,6,4,-5,0.072
C=CCn1c(SCC(=O)Nc2ncc(Cc3cc(Cl)ccc3Cl)s2)nnc1-c1ccncc1,-4,x,-1,4,x,-0.097
C=CCNc1nc2c(c(=O)[nH]c(=O)n2C)n1Cc1cccc(C)c1,-3,0.78,6,1,-6,0.67
Cc1ccc(N2CCN(C(=O)c3ccccc3NC(=O)C3CC=CCC3C(=O)O)CC2)cc1 (stereo not drawn),-2,x,1,18,x,-0.07
CCCCCOc1ccc(/C=c2\sc3ncnn3c2=O)cc1,x,0.78,x,x,-28,x
COc1ccc(S(=O)(=O)C(C#N)c2nc3ccccc3nc2N2CCCC(C)C2)cc1 (stereo not drawn),-7,0.37,-5,10,68*,0.26
CCc1[nH]c(=O)c(C#N)c2c1COC(C)(C)C2,-4,x,3,17,x,-0.47
CN1CCN(Cc2nc3c(c(=O)n(C)c(=O)n3C)n2Cc2ccccc2Cl)CC1,x,0.0035,x,x,-5,x
O=C(CCSc1nnc(-c2ccncc2)o1)Nc1ccc(F)cc1,93*,-0.029,6,89*,-6,x
SMILES,PostGolgi yeast,D1 allo mod,E coli WT exp,PostGolgi ctrl,Ecoli tolC,hDAT+cocaine
Cc1ccccc1Cn1c(=O)c2c(nc3n2CCN3Cc2ccco2)n(C)c1=O,x,0.058,x,x,-2,x
COC(=O)c1cn(Nc2ncc(C(F)(F)F)cc2Cl)c(=O)c2ccccc12,-5,x,2,40*,x,-0.22
Cc1ccc(-n2c(C)cc(C3N=C(N)Nc4nc5ccccc5n43)c2C)c(C)c1 (stereo not drawn),1,-0.0039,-21,46*,100*,0.28
O=c1[nH]c(=O)n(Cc2ccco2)c2c1C(C(F)(F)F)(C(F)(F)F)N=C(Cc1ccccc1)N2,1,x,-5,-7,x,0.099
CCOC(=O)c1cc(-c2ccc(Cl)cc2)nc2c1c(C)nn2CCC#N,3,x,-5,15,x,0.25
COc1ccc(C)cc1NC(=O)C(=O)NNC(=O)c1ccco1,1,x,1,12,x,0.51
COc1cc(C(=O)n2nc(C)cc2C)ccc1O,6,x,6,19,x,-0.21
CC(C)Nc1ncnc2c1cnn2-c1ccccc1,4,-4.4*,10,3,-17,1.4

# Screening data (PubChem)
